Assay results as given in ChEMBL document CHEMBL1132206, “Design, synthesis, and in vitro activity of catamphiphilic reverters of multidrug resistance: discovery of a selective, highly efficacious chemosensitizer with potency in the nanomolar range” (J Med Chem, 1999).
The source made the active and inactive calls. The rule behind the calls is not given here.

Experiments:
[1] = test system: K562; test: The efficacy in reverting MDR was evaluated on human erythroleukemia K-562 cell line; type: functional
How it was run: (§1)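 Doxorubicin-resistant and sensitive K 562 cells in exponential growth were used in pH 7.25 HEPES buffer at 37 °C in quartz cuvettes. Pirarubicin uptake was followed as the fall in fluorescence at 590 nm (ex 480 nm). Steady-state nuclear pirarubicin was measured across a range of inhibitor concentrations. α = (CnRi − CnRo)/(CnS − CnRo); αmax is the maximal α, and [i]0.5 is the concentration giving α = 0.5 (mean ± SEM).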

[2] = species on record: Cavia porcellus; test: Potency expressed as EC30 for the negative chronotropic activity.; type: functional
[3] = test system: K562; test: Percentage of the dead cells of K-562 cells was determined for the compound; type: ADME, cell-based; conditions: human
How it was run: (§2)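 Doxorubicin-resistant K 562 cells were exposed to compound at 1 µM, and viability was scored by trypan blue exclusion. Dead cells above 20% counted as toxic.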

[4] = species on record: Cavia porcellus; test: Decrease in atrial rate of the right atrium of guinea pig expressed as the negative chronotropy.; set-up: concentration or dose not given beside the values
[5] = species on record: Cavia porcellus; test: Potency expressed as EC50 for the negative inotropic activity.; type: functional
[6] = species on record: Cavia porcellus; test: Potency expressed as IC50 for the vasorelaxant activity; 'i' means inactive.; type: functional
[7] = test system: K562; test: Potency that causes a half maximal increase in nuclear concentration of pirarubicin.; type: functional, Homo sapiens
[8] = species on record: Cavia porcellus; test: Decrease in developed tension of the left atrium of guinea pig expressed as the negative inotropy.; type: functional, Cardiac atrium; set-up: concentration or dose not given beside the values
How it was run: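 Isolated guinea pig left atrium, electrically driven at 1 Hz. Read-out is the fall in developed tension at 5 × 10^-5 M, given as percent change from control (n = 5-6).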

[9] = species on record: Cavia porcellus; test: Percent inhibition of calcium-induced contraction on K+ depolarized guinea pig aortic strip.; type: functional, Aorta; set-up: concentration or dose not given beside the values
[10] = test system: K562; test: The efficacy in reverting MDR was evaluated on erythroleukemia K-562 cell line.; type: functional, Homo sapiens; how it was run: as §1
[11] = test system: K562; test: percentage of the dead cells of K-562 cells was determined for the concentration of 1 uM of the compound.; type: ADME, cell-based; conditions: human, k562, 1 µM; how it was run: as §2
[12] = species on record: Cavia porcellus; test: Potency expressed as EC30 for the negative chronotropic activity; 'i' means Inactive; type: functional
[13] = species on record: Cavia porcellus; test: Potency expressed as EC50 for the negative inotropic activity; 'i' means Inactive; type: functional

SMILES | Dead cells [3] | EC50 [5] | IC50 [6] | Dead cells [11] | EC50 [13] | Alpha max [1] | EC30 [2] | Activity [4] | Potency [7] | Activity [8] | Activity [9] | Alpha max [10] | EC30 [12]
COc1ccc(C(C#N)(CCCNCc2c3ccccc3cc3ccccc23)C(C)C)cc1OC.Cl (centres undefined) | – | 1110 nM | Inactive | 3% | – | – | 860 nM | 65% | 50 nM | 55% | 29% | 0.7 | –
COc1ccc(C(C#N)(CCCN(C)CC2c3ccccc3-c3ccccc32)C(C)C)cc1OC.Cl (centres undefined) | 3% | 1010 nM | Inactive | – | – | 0.5 | – | 31% | 2200 nM | 75% | 11% | – | inactive
COc1ccc(C(C#N)(CCCNC2c3ccccc3-c3ccccc32)C(C)C)cc1OC.Cl (centres undefined) | 0% | – | Inactive | – | Not Active | 0.8 | 650 nM | 74% | 250 nM | 33% | 46% | – | –
COc1ccc(C(C#N)(CC#CCNCc2cc3ccccc3c3ccccc23)C(C)C)cc1OC.Cl (centres undefined) | – | 1290 nM | Inactive | 20% | – | – | – | 31% | 500 nM | 88% | 10% | 0.5 | inactive
COc1ccc(C(C#N)(CC#CCNC(c2ccccc2)c2ccccc2)C(C)C)cc1OC.Cl (centres undefined) | 6% | 1540 nM | Inactive | – | – | 0.6 | – | 24% | 500 nM | 69% | 23% | – | inactive
COc1ccc(C(C#N)(CCCN(C)C2c3ccccc3-c3ccccc32)C(C)C)cc1OC.Cl (centres undefined) | 0% | – | Inactive | – | Not Active | 0.8 | – | 26% | 1000 nM | 36% | 15% | – | inactive
C=CCNc1nc(NCC=C)nc(N2CCC(NCC#CCC(C#N)(c3ccc(OC)c(OC)c3)C(C)C)CC2)n1.Cl (centres undefined) | – | 1890 nM | Inactive | 0% | – | – | 800 nM | 81% | 200 nM | 67% | 16% | 0.9 | –
Cl.N#CC(CCCNCC(c1ccccc1)c1ccccc1)(c1ccccc1)c1ccccc1 | – | 2150 nM | Inactive | 40% | – | – | 1160 nM | 82% | – | 75% | 19% | – | –
COc1ccc(C(C#N)(CC#CCNCc2c3ccccc3cc3ccccc23)C(C)C)cc1OC.Cl (centres undefined) | – | 1040 nM | Inactive | 15% | – | – | – | 34% | 2000 nM | 74% | 12% | 0.7 | inactive
Cl.N#CC(CCCNCc1cc2ccccc2c2ccccc12)(c1ccccc1)c1ccccc1 | – | 2110 nM | Inactive | 100% | – | – | – | 38% | – | 61% | 3% | – | inactive
COc1ccc(C(C#N)(CCCN(C)CC23CC4CC(CC(C4)C2)C3)C(C)C)cc1OC.Cl (centres undefined) | 1% | 1170 nM | Inactive | – | – | 0.65 | 700 nM | 72% | 1400 nM | 68% | 39% | – | –
COc1ccc(C(C#N)(CC#CCN(C)CC2c3ccccc3-c3ccccc32)C(C)C)cc1OC.Cl (centres undefined) | 30% | 1110 nM | Inactive | – | – | – | – | 25% | – | 78% | 12% | – | inactive
Cl.N#CC(CCCNC1c2ccccc2-c2ccccc21)(c1ccccc1)c1ccccc1 | 0% | 1810 nM | Inactive | – | – | 0.8 | 310 nM | 57% | 300 nM | 67% | 37% | – | –
COc1ccc(C(C#N)(CC#CCN(C)C23CC4CC(CC(C4)C2)C3)C(C)C)cc1OC.Cl (centres undefined) | 0% | 2910 nM | Inactive | – | – | 0.8 | 370 nM | 89% | 800 nM | 66% | 33% | – | –
COc1ccc(C(C#N)(CC#CCNC2c3ccccc3-c3ccccc32)C(C)C)cc1OC.Cl (centres undefined) | 10% | 1100 nM | Inactive | – | – | 0.7 | 8250 nM | 84% | 1500 nM | 77% | 42% | – | –
COc1ccc(C(C#N)(CCCNCc2cc3ccccc3c3ccccc23)C(C)C)cc1OC.Cl (centres undefined) | – | 1130 nM | Inactive | 100% | – | – | – | 43% | – | 65% | 19% | – | inactive

More lines, main results first:

Dead cells [3] | EC50 [5] | IC50 [6] | Dead cells [11] | EC50 [13] | SMILES | Alpha max [1] | EC30 [2] | Activity [4] | Potency [7] | Activity [8] | Activity [9] | Alpha max [10] | EC30 [12]
5% | 830 nM | Inactive | – | – | COc1ccc(C(C#N)(CCCNCC(c2ccccc2)c2ccccc2)C(C)C)cc1OC.Cl (centres undefined) | 0.7 | 540 nM | 74% | 250 nM | 89% | 37% | – | –
3% | 640 nM | Inactive | – | – | Cl.N#CC(CCCNC1c2ccccc2CCc2ccccc21)(c1ccccc1)c1ccccc1 | 0.5 | – | 5% | 500 nM | 80% | 5% | – | inactive
3% | 900 nM | Inactive | – | – | CN(CCCC(C#N)(c1ccccc1)c1ccccc1)C1c2ccccc2-c2ccccc21.Cl | 0.9 | – | 9% | 3000 nM | 55% | 5% | – | inactive
– | 630 nM | Inactive | 30% | – | COc1ccc(C(C#N)(CC#CCN(C)Cc2c3ccccc3cc3ccccc23)C(C)C)cc1OC.Cl (centres undefined) | – | – | 39% | – | 65% | 46% | – | inactive
10% | 680 nM | Inactive | – | – | COc1ccc(C(C#N)(CCCNC2c3ccccc3CCc3ccccc32)C(C)C)cc1OC.Cl (centres undefined) | 0.8 | 210 nM | 86% | 300 nM | 70% | 24% | – | –
0% | 350 nM | Inactive | – | – | COc1ccc(C(C#N)(CC#CCN(C)C2c3ccccc3-c3ccccc32)C(C)C)cc1OC.Cl (centres undefined) | 0.9 | – | 24% | 500 nM | 71% | 6% | – | inactive
– | 890 nM | Inactive | 0% | – | CN(CCCC(C#N)(c1ccccc1)c1ccccc1)Cc1c2ccccc2cc2ccccc12.Cl | – | – | 22% | 2100 nM | 70% | 10% | 0.8 | inactive
5% | 660 nM | Inactive | – | – | COc1ccc(C(C#N)(CCCNC(c2ccccc2)c2ccccc2)C(C)C)cc1OC.Cl (centres undefined) | 0.7 | 690 nM | 81% | 250 nM | 73% | 32% | – | –
100% | 470 nM | Inactive | – | – | COc1ccc(C(C#N)(CCCNCC2c3ccccc3-c3ccccc32)C(C)C)cc1OC.Cl (centres undefined) | – | 2240 nM | 68% | – | 71% | 26% | – | –
– | 610 nM | – | 0% | – | COc1ccc(CCN(C)CCCC(C#N)(c2ccc(OC)c(OC)c2)C(C)C)cc1OC (centres undefined) [VERAPAMIL] | – | 70 nM | 94% | – | 84% | 95% | 0.7 | –
– | 380 nM | Inactive | 2% | – | Cl.N#CC(CCCNC(c1ccccc1)c1ccccc1)(c1ccccc1)c1ccccc1 | – | – | 28% | 2000 nM | 94% | 15% | 0.5 | inactive
